Statin myotox sup: protects C2C12 myotubes from simvastatin toxicity. rescue of ATP level, % at 7.49 µM. 330,000 compounds, 0.78% hits. AID 602340. ATP luminescence, 48 h; scaled: DMSO 0, geranylgeraniol control 100;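 active = mean ATP rescue above about 67%, or every replicate alone reaching that limit, limit read from the data, passing the limit was not always enough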;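 note: myotubes were challenged with 10 µM simvastatin during compound exposure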
SUMO Mot1 rescue: blocks SUMOylation pathway, rescuing yeast Mot1-301 growth; S. cerevisiae Mot1-301 growth rescue, ATP luminescence, 38.5C; percent above DMSO median, 100 means doubled; growth rescue, % at 18.8 µM; 320,000 compounds, 1% hits; AID 2716;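 active = every valid replicate shows activation above 250% relative to neutral control wells; inactive = the rest, any valid replicate at or below 250%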;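 note: OY570 slx delta 5 strain wells were the positive control but not used for scaling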
Cneo AK release: Cryptococcus neoformans lysis via adenylate kinase release; C. neoformans lysis, adenylate kinase release luminescence, 4 h; normalised: neutral wells 0, clomiphene wells 100; lysis activity, % at 15 µM; 360,000 compounds, 0.2% hits; AID 651654;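 active = mean lysis activity across replicates of at least 80%, whatever share of replicates individually reach that level; inactive = mean lysis activity below 80%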
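Material: C. neoformans cells; Schedule: 4 h static compound exposure, 37 °C, read 1 h post-reagent; Measured by: adenylate kinase release luminescence; Read-out: signal increase indicating cell lysis; Controls: Clomiphene as positive lysis control.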
* hit, by the source's call; . = no result given. This is a sample that favours compounds with a hit; in the whole collection about 1.5% have one here.

SMILES | Statin myotox sup | SUMO Mot1 rescue | Cneo AK release
C[C@@H]1CN([C@@H](C)CO)S(=O)(=O)c2ccc(C#C[C@@H](C)O)cc2O[C@@H]1CN(C)C(=O)C1CCCCC1 | 0 | . | 105*
CO[C@@H]1CN(C)C(=O)c2ccc(NS(C)(=O)=O)cc2OC[C@H](C)N(Cc2cncnc2)C[C@@H]1C | -8 | . | 4
COc1ccc(S(=O)(=O)N[C@H]2CC[C@H](CCNC(=O)Cc3ccccn3)O[C@@H]2CO)cc1 | 7 | . | -4
C[C@@H]1CN([C@@H](C)CO)C(=O)c2cc(NC(=O)c3ccncc3)ccc2O[C@@H](C)CCCCO[C@@H]1CN(C)C(=O)C1CCCCC1 | 34 | . | -1
CCCNC(=O)Nc1ccc2c(c1)C(=O)N(C)C[C@@H](OC)[C@H](C)CN(Cc1ccccc1)[C@@H](C)CO2 | 4 | . | .
C[C@@H]1CN([C@@H](C)CO)C(=O)Cc2cc(NS(=O)(=O)c3cccs3)ccc2O[C@H]1CN(C)Cc1ccncc1 | -35 | . | 1
CO[C@H]1CN(C)C(=O)c2ccc(NC(C)=O)cc2OC[C@H](C)N(C(=O)c2ccncc2)C[C@@H]1C | -5 | . | 82*
Cc1cc(NC(=O)c2ccc(N3C(=O)C4C5C=CC(C5)C4C3=O)cc2)no1 (centres undefined) | . | 12 | .
CCOc1ccc(S(=O)(=O)NN)cc1 | 96* | 2 | 10
O=S(=O)(c1ccccc1)N1CCN(C/C=C/c2ccccc2)CC1 | -1 | -7 | 10
COC(=O)C1=C(C)N(Cc2ccccc2)C(=NCc2ccccc2)N[C@H]1c1cccc(F)c1 | -30 | 104 | -3
COc1nc(NC(C)=O)nc(C)c1Br | . | -8 | .
CC1CC(C)CN(C(=O)Cn2c(=O)n(CCCCC(=O)NC3CCCC3)c(=O)c3ccccc32)C1 (centres undefined) | . | -10 | -1
C[C@@H]1CCC(=O)N(C[C@@H](C)CSc2ccc(Br)cc2)CC1 | -14 | -8 | 0
COc1ccccc1C(=O)Nc1ccc2c(c1)OCO2 | 114* | 1 | -4
C[C@H](O)C#Cc1ccc2c(c1)O[C@H](CN(C)Cc1ccc(-c3ccccc3)cc1)[C@H](C)CN([C@@H](C)CO)S2(=O)=O | -10 | . | 21
COc1ccc(S(=O)(=O)N(C)C[C@@H]2Oc3ncc(-c4ccncc4)cc3C(=O)N([C@@H](C)CO)C[C@@H]2C)cc1 | -9 | . | 6
CN1CCN(C(=O)C[C@@H]2CC[C@H]3[C@@H](COC[C@H](O)CN3C(=O)Cc3ccccc3)O2)CC1 | -13 | . | 94*
CCOC(=O)C1(C)NC(c2ccc(N(C)C)cc2)C2C(=O)N(c3ccc(OC)cc3)C(=O)C21 (centres undefined) | 115* | 91 | 0
Cc1ccc(C(=O)Nc2ccc(Br)cc2)cc1S(=O)(=O)Nc1ccccn1 | . | -6 | -2
CC(C)Oc1ccc(C(=O)NCc2ccco2)cc1 | 127* | 2 | -2
Cc1cccc(Cc2c(C)nc3c(C(=O)NCc4ccco4)cnn3c2C)c1 | 107* | -2 | 1
COc1ccc(S(=O)(=O)N(C)C[C@@H]2OCCCC[C@@H](C)Oc3ccc(NS(=O)(=O)c4ccc(F)cc4)cc3C(=O)N([C@@H](C)CO)C[C@H]2C)cc1 | 11 | . | -6
C[C@H]1CN([C@@H](C)CO)C(=O)Cc2cc(NC(=O)CCN3CCOCC3)ccc2O[C@H]1CN(C)S(=O)(=O)c1cn(C)cn1 | 11 | . | 0
COc1cc(NC(=O)c2ccco2)c(C(=O)OCC(=O)Nc2ncc(Cl)cc2Cl)cc1OC | . | 14 | 4
SMILES | Statin myotox sup | SUMO Mot1 rescue | Cneo AK release
CCC(C)c1ccc(O)c(NC(=O)c2cccnc2)c1 (centres undefined) | -4 | 390* | -2
Cn1c(-c2ccccc2)cnc1NCc1ccc(-c2ccccc2)cc1 | -6 | 383* | -1
CC(C)(C)C1CCC2(CC1)NC(=S)N(c1ccccc1)N2 (centres undefined) | . | 302* | -1
CCOC(=O)N1CCN(C(=O)Cc2ccsc2)CC1 | 110* | . | -1
C=CCOc1ccc(Br)cc1/C=N/O | 126* | -22 | 1
Cc1ccc(S(=O)(=O)Nc2cccc3c2O[C@@H](CN(C)S(=O)(=O)c2ccc(F)cc2)[C@@H](C)CN([C@H](C)CO)C3=O)cc1 | -39 | . | -3
O=C(C[C@@H]1CC[C@H](NC(=O)Cc2ccccn2)[C@@H](CO)O1)NCCc1ccccc1 | -7 | . | 95*
COc1cc(C(=O)COC(=O)C2CCCCC2)cc(OC)c1OC | -3 | -3 | 0
N#C/C(=C/c1cc[nH]c1)C(N)=S | . | 295* | .
CC(C)CC1(C)N=C(c2ccccc2)C(=S)N1 (centres undefined) | . | -4 | 82*
O=C(CCSc1nc(-c2ccc3c(c2)OCO3)cc(C(F)(F)F)n1)NCc1ccco1 | 2 | 8 | -2
COc1ccc(NC(=O)N(C)C[C@H]2Oc3c(NS(=O)(=O)c4cccs4)cccc3C(=O)N([C@H](C)CO)C[C@@H]2C)cc1 | -8 | -3 | -7
C[C@H]1CN([C@@H](C)CO)C(=O)Cc2cc(NC(=O)Nc3ccccc3)ccc2O[C@H]1CN(C)C(=O)Nc1ccc2c(c1)OCO2 | 2 | . | 102*
CC(OC(=O)c1cccc(O)c1)C(=O)N(C)Cc1ccccc1 (centres undefined) | 29 | 6 | 0
Cc1ccc(-c2cnc3c(c2)C(=O)N([C@@H](C)CO)C[C@H](C)[C@H](CN(C)Cc2ccccc2C(=O)O)O3)cc1 | -1 | . | 39
CCOc1ccc(-c2c(C(=O)N/N=C/c3ccccc3)nnn2-c2nonc2N)cc1 | -2 | 13 | .
CNC[C@H]1Oc2cc(C#CCN(C)C)ccc2S(=O)(=O)N([C@H](C)CO)C[C@H]1C | 7 | . | 4
CCCNC(=O)[C@@H]1[C@@H](CO)[C@@H]2Cn3c(ccc(-c4ccccc4)c3=O)[C@@H]2N1CC1CC1 | 1 | . | 2
Cc1nnc(C)n1/N=C/c1c(O)ccc2ccccc12 | 2 | 11 | 3
Cc1noc(C)c1S(=O)(=O)Nc1ccc2c(c1)C(=O)N([C@@H](C)CO)C[C@@H](C)[C@@H](CN(C)C(=O)CCC(F)(F)F)OCCCC[C@H](C)O2 | . | . | 2
C[C@@H]1CN([C@@H](C)CO)C(=O)Cc2cc(NC(=O)CCCN(C)C)ccc2O[C@H]1CN(C)S(=O)(=O)c1cccs1 | 15 | . | 35
CNC[C@@H]1Oc2ccc(NS(=O)(=O)c3ccc(C)cc3)cc2CC(=O)N([C@H](C)CO)C[C@H]1C | -15 | . | 3
COc1ccc(S(=O)(=O)Nc2ccc3c(c2)C(=O)N([C@H](C)CO)C[C@H](C)[C@H](CN(C)C)OCCCC[C@@H](C)O3)cc1 | 17 | . | 5
O=C(Nc1nnc(SCC(=O)N2CCOCC2)s1)c1ccccc1 | . | -7 | .
C[C@@H]1CN([C@@H](C)CO)C(=O)c2cc(NC(=O)c3ccccc3)ccc2O[C@@H](C)CCCCO[C@H]1CN(C)C(=O)Cc1ccccc1 | . | . | -2
SMILES | Statin myotox sup | SUMO Mot1 rescue | Cneo AK release
CCC(C)(C)n1nnnc1C(c1ccc2ncccc2c1)N1CCN(c2ccc(O)cc2)CC1 (centres undefined) | -16 | -8 | 0
CCc1sc(NC(=O)COC)nc1-c1ccccc1 | 12 | 18 | 2
Cc1ccc(S(=O)(=O)Nc2cccc3c2O[C@@H](CN(C)S(=O)(=O)c2cccs2)[C@H](C)CN([C@@H](C)CO)C3=O)cc1 | -36 | . | 58
CNC(=O)C[C@@H]1CC[C@@H]2[C@H](COC[C@H](O)CN2C(=O)Nc2cccc(OC)c2)O1 | -3 | . | 0
CN1CCN(c2ccc(NC(=O)c3ccc([N+](=O)[O-])o3)cc2Cl)CC1 | 94* | -1 | -5
O=C1c2ccccc2NC(c2cccc(F)c2)N1Cc1ccccc1 (centres undefined) | 9 | 479 | 1
CO[C@@H]1CN(C)C(=O)c2cc(NS(=O)(=O)c3cccc(C)c3)ccc2OC[C@@H](C)N(C(=O)Cc2cccnc2)C[C@H]1C | 0 | . | -1
CCSCCOC(=O)C1=C(C)NC(=O)NC1c1cc(OC)ccc1OC (centres undefined) | 99* | -14 | 1
C[C@@H]1CN([C@H](C)CO)C(=O)c2cccc(NC(=O)c3ccncc3)c2O[C@@H]1CN(C)Cc1ccc(-c2ccccc2)cc1 | 14 | . | 101*

Assay outcomes (PubChem BioAssay)
